In ChEMBL document CHEMBL4014314, “Rational Design of Bisubstrate-Type Analogues as Inhibitors of DNA Methyltransferases in Cancer Cells” (J Med Chem, 2017):

These molecules were tested against T1, DNA (cytosine-5)-methyltransferase 1 (Homo sapiens, UniProt P26358) (assay: Inhibition of full length His-tagged human DNMT1 using SAM/[methyl-3H]SAM assessed as reduction of methylation in biotinylated hemimethylated DNA duplex after 1 hr by scintillation counting method).
In short: (§1)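 Human full-length DNMT1 and catalytic DNMT3A tested for methylation of a DNA duplex; the paper gives assay details elsewhere. EC50 from a sigmoid dose-response fit with variable Hill slope; reported as median with SE from at least two independent experiments for DNMT1 and three for DNMT3A; DNMT3A curves run in technical duplicates.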

T1 sequence (P26358 whole entry): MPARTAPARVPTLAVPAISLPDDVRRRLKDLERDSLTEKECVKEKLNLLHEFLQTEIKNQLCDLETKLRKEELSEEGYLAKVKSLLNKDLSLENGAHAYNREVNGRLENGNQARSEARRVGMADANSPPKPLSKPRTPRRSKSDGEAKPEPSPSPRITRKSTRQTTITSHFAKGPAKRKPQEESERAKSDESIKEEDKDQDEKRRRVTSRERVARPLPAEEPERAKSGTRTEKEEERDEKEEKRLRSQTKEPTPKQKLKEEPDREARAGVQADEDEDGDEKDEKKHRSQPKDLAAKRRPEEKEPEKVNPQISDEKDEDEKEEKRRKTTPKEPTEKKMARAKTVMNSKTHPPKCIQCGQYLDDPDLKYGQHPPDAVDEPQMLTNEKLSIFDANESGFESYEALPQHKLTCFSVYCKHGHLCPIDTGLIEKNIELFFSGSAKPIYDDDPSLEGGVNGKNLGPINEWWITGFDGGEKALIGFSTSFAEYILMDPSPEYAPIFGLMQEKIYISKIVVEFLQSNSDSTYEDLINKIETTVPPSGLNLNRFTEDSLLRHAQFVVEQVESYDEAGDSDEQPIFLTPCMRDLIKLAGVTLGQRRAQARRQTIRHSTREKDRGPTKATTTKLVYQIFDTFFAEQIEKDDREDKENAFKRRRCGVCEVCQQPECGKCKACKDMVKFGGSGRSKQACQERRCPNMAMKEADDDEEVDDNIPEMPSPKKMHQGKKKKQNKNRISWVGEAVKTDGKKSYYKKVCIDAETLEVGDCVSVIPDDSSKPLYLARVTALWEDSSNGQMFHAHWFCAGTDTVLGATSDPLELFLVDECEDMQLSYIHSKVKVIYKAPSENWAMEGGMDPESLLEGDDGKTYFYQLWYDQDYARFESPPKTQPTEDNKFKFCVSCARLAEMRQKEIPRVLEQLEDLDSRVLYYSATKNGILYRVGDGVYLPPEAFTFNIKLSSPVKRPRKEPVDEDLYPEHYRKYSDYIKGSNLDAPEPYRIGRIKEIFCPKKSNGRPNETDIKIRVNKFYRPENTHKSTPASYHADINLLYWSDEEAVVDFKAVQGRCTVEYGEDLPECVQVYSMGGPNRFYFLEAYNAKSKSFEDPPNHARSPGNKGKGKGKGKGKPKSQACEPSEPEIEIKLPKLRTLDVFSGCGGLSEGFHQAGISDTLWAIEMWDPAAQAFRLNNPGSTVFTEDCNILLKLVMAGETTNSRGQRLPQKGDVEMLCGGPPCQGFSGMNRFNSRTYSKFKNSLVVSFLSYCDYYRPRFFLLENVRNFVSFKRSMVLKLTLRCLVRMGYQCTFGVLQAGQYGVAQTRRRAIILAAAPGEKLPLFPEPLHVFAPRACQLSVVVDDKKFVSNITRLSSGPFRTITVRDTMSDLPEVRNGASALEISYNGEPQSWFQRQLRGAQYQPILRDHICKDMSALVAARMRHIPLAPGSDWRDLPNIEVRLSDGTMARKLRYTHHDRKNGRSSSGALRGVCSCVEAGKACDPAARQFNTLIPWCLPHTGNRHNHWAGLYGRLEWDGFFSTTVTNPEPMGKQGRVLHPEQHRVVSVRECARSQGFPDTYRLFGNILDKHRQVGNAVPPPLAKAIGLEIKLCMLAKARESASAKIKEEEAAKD

Row | EC50 | SMILES
1 | 24 µM | Cc1cc(NCCN2CCC(COc3ccc4c(NCCCc5ccccc5)ncnc4c3)CC2)c2ccccc2n1
2 | 32 µM | c1ccc(CCNc2ncnc3cc(OCC4CCN(CCNc5ccnc6ccccc56)CC4)ccc23)cc1
3 | 16 µM | c1ccc2c(CCCNc3ncnc4cc(OCC5CCN(CCNc6ccnc7ccccc67)CC5)ccc34)cccc2c1

Second part, the molecule before the results:

Row | SMILES | EC50
4 | c1ccc(NCCNc2ncnc3cc(OCC4CCN(CCNc5ccnc6ccccc56)CC4)ccc23)cc1 | 73 µM
5 | COc1ccc(CCNc2ncnc3cc(OCC4CCN(CCNc5ccnc6ccccc56)CC4)ccc23)cc1 | 27 µM
6 | Clc1ccc(CCNc2ncnc3cc(OCC4CCN(CCNc5ccnc6ccccc56)CC4)ccc23)cc1 | 26 µM
7 | COc1cc2nccc(NCCN3CCC(COc4ccc5c(NCCCc6ccccc6)ncnc5c4)CC3)c2cc1OC | 30 µM

These molecules were tested against T2, DNA (cytosine-5)-methyltransferase 3A (Homo sapiens, UniProt Q9Y6K1) (assay: Inhibition of human DNMT3A catalytic domain using AdoMet assessed as reduction of methylation in 5'-biotin/3' 6-carboxyfluorescein labeled DNA duplex at CpG site after 1 hr by fluorescence assay).
In short: as §1

T2 sequence (Q9Y6K1 whole entry, looked up, the tested form may be a part): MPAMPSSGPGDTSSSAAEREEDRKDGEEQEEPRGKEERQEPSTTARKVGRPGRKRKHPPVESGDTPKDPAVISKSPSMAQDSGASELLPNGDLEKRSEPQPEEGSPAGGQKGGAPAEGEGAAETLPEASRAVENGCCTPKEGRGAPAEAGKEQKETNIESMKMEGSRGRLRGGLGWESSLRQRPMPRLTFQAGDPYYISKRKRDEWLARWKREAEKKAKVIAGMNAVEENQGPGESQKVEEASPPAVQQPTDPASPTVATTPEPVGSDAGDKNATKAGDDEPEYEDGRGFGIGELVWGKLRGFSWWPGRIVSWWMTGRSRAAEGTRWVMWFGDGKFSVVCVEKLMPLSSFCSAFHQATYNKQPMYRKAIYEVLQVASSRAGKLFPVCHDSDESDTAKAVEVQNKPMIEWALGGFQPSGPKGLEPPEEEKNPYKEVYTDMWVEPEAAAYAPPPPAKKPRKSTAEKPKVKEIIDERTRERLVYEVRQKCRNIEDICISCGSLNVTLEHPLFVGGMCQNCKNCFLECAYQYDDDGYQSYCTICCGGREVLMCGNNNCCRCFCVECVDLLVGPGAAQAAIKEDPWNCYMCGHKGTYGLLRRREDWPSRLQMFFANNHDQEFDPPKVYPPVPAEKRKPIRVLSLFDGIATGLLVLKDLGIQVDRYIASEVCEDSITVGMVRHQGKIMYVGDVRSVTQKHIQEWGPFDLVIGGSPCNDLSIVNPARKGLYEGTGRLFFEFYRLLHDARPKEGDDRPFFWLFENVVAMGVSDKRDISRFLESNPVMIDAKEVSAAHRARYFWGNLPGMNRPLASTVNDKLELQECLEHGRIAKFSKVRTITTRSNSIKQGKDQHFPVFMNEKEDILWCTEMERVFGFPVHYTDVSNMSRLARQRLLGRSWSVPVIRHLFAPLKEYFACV

Row | EC50 | SMILES
8 | 2.1 µM | Cc1cc(NCCN2CCC(COc3ccc4c(NCCCc5ccccc5)ncnc4c3)CC2)c2ccccc2n1
9 | 4.9 µM | c1ccc(CCNc2ncnc3cc(OCC4CCN(CCNc5ccnc6ccccc56)CC4)ccc23)cc1
10 | 1.9 µM | c1ccc2c(CCCNc3ncnc4cc(OCC5CCN(CCNc6ccnc7ccccc67)CC5)ccc34)cccc2c1

Second part, the molecule before the results:

Row | SMILES | EC50
11 | Clc1cccc(CCNc2ncnc3cc(OCC4CCN(CCNc5ccnc6ccccc56)CC4)ccc23)c1 | 1 µM
12 | c1ccc(NCCNc2ncnc3cc(OCC4CCN(CCNc5ccnc6ccccc56)CC4)ccc23)cc1 | 6.8 µM
13 | COc1ccc(CCNc2ncnc3cc(OCC4CCN(CCNc5ccnc6ccccc56)CC4)ccc23)cc1 | 3.4 µM
14 | Clc1ccc(CCNc2ncnc3cc(OCC4CCN(CCNc5ccnc6ccccc56)CC4)ccc23)cc1 | 1.2 µM
15 | COc1cc2nccc(NCCN3CCC(COc4ccc5c(NCCCc6ccccc6)ncnc5c4)CC3)c2cc1OC | 1.4 µM

The molecules below were run against T2, DNA (cytosine-5)-methyltransferase 3A (assay: Inhibition of human DNMT3A catalytic domain using AdoMet assessed as reduction of methylation in 5'-biotin/3' 6-carboxyfluorescein labeled DNA duplex at CpG site at 32 uM after 1 hr by fluorescence assay relative to control).

Row | inhibition | SMILES
16 | 82% | Cc1cc(NCCN2CCC(COc3ccc4c(NCCCc5ccccc5)ncnc4c3)CC2)c2cccc(C)c2n1
17 | 0% | c1ccc(CCCNc2ncnc3cc(OCC4CCN(CCNc5cccc6cnccc56)CC4)ccc23)cc1
18 | 77% | CN(C)c1ccc(NCCN2CCC(COc3ccc4c(NCCCc5ccccc5)ncnc4c3)CC2)c2ccccc12
19 | 66% | CN(CCN1CCC(COc2ccc3c(NCCCc4ccccc4)ncnc3c2)CC1)c1ccnc2ccccc12
20 | 49% | c1ccc(CCCNc2ncnc3cc(OCC4CCN(CCNc5cncc6ccccc56)CC4)ccc23)cc1
21 | 72% | Oc1ccc2c(NCCN3CCC(COc4ccc5c(NCCCc6ccccc6)ncnc5c4)CC3)ccnc2c1
22 | 100% | Cc1cc(NCCN2CCC(COc3ccc4c(NCCCc5ccccc5)ncnc4c3)CC2)c2ccccc2n1
23 | 0% | c1ccc(CCCNc2ncnc3cc(OCC4CCN(CCNc5ccc6ccccc6c5)CC4)ccc23)cc1
24 | 81% | c1ccc(CNc2ncnc3cc(OCC4CCN(CCNc5ccnc6ccccc56)CC4)ccc23)cc1
25 | 99% | c1ccc(CCNc2ncnc3cc(OCC4CCN(CCNc5ccnc6ccccc56)CC4)ccc23)cc1
26 | 60% | c1ccc2c(CCCNc3ncnc4cc(OCC5CCN(CCNc6ccnc7ccccc67)CC5)ccc34)cccc2c1

Second part, the molecule before the results:

Row | SMILES | inhibition
27 | Clc1ccccc1CCNc1ncnc2cc(OCC3CCN(CCNc4ccnc5ccccc45)CC3)ccc12 | 100%
28 | Clc1cccc(CCNc2ncnc3cc(OCC4CCN(CCNc5ccnc6ccccc56)CC4)ccc23)c1 | 98%
29 | Nc1ncnc2cc(OCC3CCN(CCNc4ccnc5ccccc45)CC3)ccc12 | 68%
30 | Cc1cc(NCCN2CCC(COc3ccc4c(NCCCc5ccccc5)ncnc4c3)CC2)ccn1 | 58%
31 | COc1ccc2c(NCCN3CCC(COc4ccc5c(NCCCc6ccccc6)ncnc5c4)CC3)ccnc2c1 | 80%
32 | CC(C)c1ccc(CCNc2ncnc3cc(OCC4CCN(CCNc5ccnc6ccccc56)CC4)ccc23)cc1 | 83%
33 | O=c1c2ccc(OCC3CCN(CCNc4ccnc5ccccc45)CC3)cc2ncn1CCCc1ccccc1 | 99%
34 | c1ccc(NCCNc2ncnc3cc(OCC4CCN(CCNc5ccnc6ccccc56)CC4)ccc23)cc1 | 95%
35 | COc1ccc(CCNc2ncnc3cc(OCC4CCN(CCNc5ccnc6ccccc56)CC4)ccc23)cc1 | 100%
36 | Clc1ccc(CCNc2ncnc3cc(OCC4CCN(CCNc5ccnc6ccccc56)CC4)ccc23)cc1 | 100%
37 | COc1cc2nccc(NCCN3CCC(COc4ccc5c(NCCCc6ccccc6)ncnc5c4)CC3)c2cc1OC | 95%

These molecules were tested against T2, DNA (cytosine-5)-methyltransferase 3A (assay: Inhibition of human DNMT3A catalytic domain using AdoMet assessed as reduction of methylation in 5'-biotin/3' 6-carboxyfluorescein labeled DNA duplex at CpG site at 10 uM after 1 hr by fluorescence assay relative to control).

Row | inhibition | SMILES
38 | 81% | Cc1cc(NCCN2CCC(COc3ccc4c(NCCCc5ccccc5)ncnc4c3)CC2)c2cccc(C)c2n1
39 | 0% | c1ccc(CCCNc2ncnc3cc(OCC4CCN(CCNc5cccc6cnccc56)CC4)ccc23)cc1
40 | 66% | CN(C)c1ccc(NCCN2CCC(COc3ccc4c(NCCCc5ccccc5)ncnc4c3)CC2)c2ccccc12
41 | 53% | CN(CCN1CCC(COc2ccc3c(NCCCc4ccccc4)ncnc3c2)CC1)c1ccnc2ccccc12
42 | 35% | c1ccc(CCCNc2ncnc3cc(OCC4CCN(CCNc5cncc6ccccc56)CC4)ccc23)cc1
43 | 74% | Oc1ccc2c(NCCN3CCC(COc4ccc5c(NCCCc6ccccc6)ncnc5c4)CC3)ccnc2c1
44 | 89% | Cc1cc(NCCN2CCC(COc3ccc4c(NCCCc5ccccc5)ncnc4c3)CC2)c2ccccc2n1
45 | 0% | c1ccc(CCCNc2ncnc3cc(OCC4CCN(CCNc5ccc6ccccc6c5)CC4)ccc23)cc1
46 | 43% | c1ccc(CNc2ncnc3cc(OCC4CCN(CCNc5ccnc6ccccc56)CC4)ccc23)cc1
47 | 80% | c1ccc(CCNc2ncnc3cc(OCC4CCN(CCNc5ccnc6ccccc56)CC4)ccc23)cc1
48 | 96% | c1ccc2c(CCCNc3ncnc4cc(OCC5CCN(CCNc6ccnc7ccccc67)CC5)ccc34)cccc2c1

Second part, the molecule before the results:

Row | SMILES | inhibition
49 | Clc1ccccc1CCNc1ncnc2cc(OCC3CCN(CCNc4ccnc5ccccc45)CC3)ccc12 | 10%
50 | Clc1cccc(CCNc2ncnc3cc(OCC4CCN(CCNc5ccnc6ccccc56)CC4)ccc23)c1 | 84%
51 | Nc1ncnc2cc(OCC3CCN(CCNc4ccnc5ccccc45)CC3)ccc12 | 16%
52 | Cc1cc(NCCN2CCC(COc3ccc4c(NCCCc5ccccc5)ncnc4c3)CC2)ccn1 | 26%
53 | COc1ccc2c(NCCN3CCC(COc4ccc5c(NCCCc6ccccc6)ncnc5c4)CC3)ccnc2c1 | 70%
54 | CC(C)c1ccc(CCNc2ncnc3cc(OCC4CCN(CCNc5ccnc6ccccc56)CC4)ccc23)cc1 | 53%
55 | O=c1c2ccc(OCC3CCN(CCNc4ccnc5ccccc45)CC3)cc2ncn1CCCc1ccccc1 | 65%
56 | c1ccc(NCCNc2ncnc3cc(OCC4CCN(CCNc5ccnc6ccccc56)CC4)ccc23)cc1 | 76%
57 | COc1ccc(CCNc2ncnc3cc(OCC4CCN(CCNc5ccnc6ccccc56)CC4)ccc23)cc1 | 82%
58 | Clc1ccc(CCNc2ncnc3cc(OCC4CCN(CCNc5ccnc6ccccc56)CC4)ccc23)cc1 | 88%
59 | COc1cc2nccc(NCCN3CCC(COc4ccc5c(NCCCc6ccccc6)ncnc5c4)CC3)c2cc1OC | 95%

What follows are molecules tested against T1, DNA (cytosine-5)-methyltransferase 1 (assay: Inhibition of full length His-tagged human DNMT1 using SAM/[methyl-3H]SAM assessed as reduction of methylation in biotinylated hemimethylated DNA duplex at 32 uM after 1 hr by scintillation counting method relative to control).

Row | inhibition | SMILES
60 | 33% | Cc1cc(NCCN2CCC(COc3ccc4c(NCCCc5ccccc5)ncnc4c3)CC2)c2cccc(C)c2n1
61 | 0% | c1ccc(CCCNc2ncnc3cc(OCC4CCN(CCNc5cccc6cnccc56)CC4)ccc23)cc1
62 | 8% | CN(C)c1ccc(NCCN2CCC(COc3ccc4c(NCCCc5ccccc5)ncnc4c3)CC2)c2ccccc12
63 | 10% | CN(CCN1CCC(COc2ccc3c(NCCCc4ccccc4)ncnc3c2)CC1)c1ccnc2ccccc12
64 | 0% | c1ccc(CCCNc2ncnc3cc(OCC4CCN(CCNc5cncc6ccccc56)CC4)ccc23)cc1
65 | 0% | Oc1ccc2c(NCCN3CCC(COc4ccc5c(NCCCc6ccccc6)ncnc5c4)CC3)ccnc2c1
66 | 83% | Cc1cc(NCCN2CCC(COc3ccc4c(NCCCc5ccccc5)ncnc4c3)CC2)c2ccccc2n1
67 | 0% | c1ccc(CCCNc2ncnc3cc(OCC4CCN(CCNc5ccc6ccccc6c5)CC4)ccc23)cc1
68 | 22% | c1ccc(CNc2ncnc3cc(OCC4CCN(CCNc5ccnc6ccccc56)CC4)ccc23)cc1
69 | 38% | c1ccc(CCNc2ncnc3cc(OCC4CCN(CCNc5ccnc6ccccc56)CC4)ccc23)cc1
70 | 100% | c1ccc2c(CCCNc3ncnc4cc(OCC5CCN(CCNc6ccnc7ccccc67)CC5)ccc34)cccc2c1

Continued, molecule first:

Row | SMILES | inhibition
71 | Clc1ccccc1CCNc1ncnc2cc(OCC3CCN(CCNc4ccnc5ccccc45)CC3)ccc12 | 42%
72 | Clc1cccc(CCNc2ncnc3cc(OCC4CCN(CCNc5ccnc6ccccc56)CC4)ccc23)c1 | 0%
73 | Nc1ncnc2cc(OCC3CCN(CCNc4ccnc5ccccc45)CC3)ccc12 | 0%
74 | Cc1cc(NCCN2CCC(COc3ccc4c(NCCCc5ccccc5)ncnc4c3)CC2)ccn1 | 13%
75 | COc1ccc2c(NCCN3CCC(COc4ccc5c(NCCCc6ccccc6)ncnc5c4)CC3)ccnc2c1 | 35%
76 | CC(C)c1ccc(CCNc2ncnc3cc(OCC4CCN(CCNc5ccnc6ccccc56)CC4)ccc23)cc1 | 0%
77 | O=c1c2ccc(OCC3CCN(CCNc4ccnc5ccccc45)CC3)cc2ncn1CCCc1ccccc1 | 0%
78 | c1ccc(NCCNc2ncnc3cc(OCC4CCN(CCNc5ccnc6ccccc56)CC4)ccc23)cc1 | 61%
79 | COc1ccc(CCNc2ncnc3cc(OCC4CCN(CCNc5ccnc6ccccc56)CC4)ccc23)cc1 | 82%
80 | Clc1ccc(CCNc2ncnc3cc(OCC4CCN(CCNc5ccnc6ccccc56)CC4)ccc23)cc1 | 75%
81 | COc1cc2nccc(NCCN3CCC(COc4ccc5c(NCCCc6ccccc6)ncnc5c4)CC3)c2cc1OC | 57%

What follows are molecules tested against T1, DNA (cytosine-5)-methyltransferase 1 (assay: Inhibition of full length His-tagged human DNMT1 using SAM/[methyl-3H]SAM assessed as reduction of methylation in biotinylated hemimethylated DNA duplex at 100 uM after 1 hr by scintillation counting method relative to control).

Row | inhibition | SMILES
82 | 99% | Cc1cc(NCCN2CCC(COc3ccc4c(NCCCc5ccccc5)ncnc4c3)CC2)c2cccc(C)c2n1
83 | 0% | c1ccc(CCCNc2ncnc3cc(OCC4CCN(CCNc5cccc6cnccc56)CC4)ccc23)cc1
84 | 15% | CN(C)c1ccc(NCCN2CCC(COc3ccc4c(NCCCc5ccccc5)ncnc4c3)CC2)c2ccccc12
85 | 57% | CN(CCN1CCC(COc2ccc3c(NCCCc4ccccc4)ncnc3c2)CC1)c1ccnc2ccccc12
86 | 0% | c1ccc(CCCNc2ncnc3cc(OCC4CCN(CCNc5cncc6ccccc56)CC4)ccc23)cc1
87 | 59% | Oc1ccc2c(NCCN3CCC(COc4ccc5c(NCCCc6ccccc6)ncnc5c4)CC3)ccnc2c1
88 | 100% | Cc1cc(NCCN2CCC(COc3ccc4c(NCCCc5ccccc5)ncnc4c3)CC2)c2ccccc2n1
89 | 0% | c1ccc(CCCNc2ncnc3cc(OCC4CCN(CCNc5ccc6ccccc6c5)CC4)ccc23)cc1
90 | 26% | c1ccc(CNc2ncnc3cc(OCC4CCN(CCNc5ccnc6ccccc56)CC4)ccc23)cc1
91 | 98% | c1ccc(CCNc2ncnc3cc(OCC4CCN(CCNc5ccnc6ccccc56)CC4)ccc23)cc1
92 | 100% | c1ccc2c(CCCNc3ncnc4cc(OCC5CCN(CCNc6ccnc7ccccc67)CC5)ccc34)cccc2c1

More lines, now with the values behind:

Row | SMILES | inhibition
93 | Clc1ccccc1CCNc1ncnc2cc(OCC3CCN(CCNc4ccnc5ccccc45)CC3)ccc12 | 97%
94 | Clc1cccc(CCNc2ncnc3cc(OCC4CCN(CCNc5ccnc6ccccc56)CC4)ccc23)c1 | 97%
95 | Nc1ncnc2cc(OCC3CCN(CCNc4ccnc5ccccc45)CC3)ccc12 | 99%
96 | Cc1cc(NCCN2CCC(COc3ccc4c(NCCCc5ccccc5)ncnc4c3)CC2)ccn1 | 55%
97 | COc1ccc2c(NCCN3CCC(COc4ccc5c(NCCCc6ccccc6)ncnc5c4)CC3)ccnc2c1 | 90%
98 | CC(C)c1ccc(CCNc2ncnc3cc(OCC4CCN(CCNc5ccnc6ccccc56)CC4)ccc23)cc1 | 8%
99 | O=c1c2ccc(OCC3CCN(CCNc4ccnc5ccccc45)CC3)cc2ncn1CCCc1ccccc1 | 90%
100 | c1ccc(NCCNc2ncnc3cc(OCC4CCN(CCNc5ccnc6ccccc56)CC4)ccc23)cc1 | 93%
101 | COc1ccc(CCNc2ncnc3cc(OCC4CCN(CCNc5ccnc6ccccc56)CC4)ccc23)cc1 | 100%
102 | Clc1ccc(CCNc2ncnc3cc(OCC4CCN(CCNc5ccnc6ccccc56)CC4)ccc23)cc1 | 97%
103 | COc1cc2nccc(NCCN3CCC(COc4ccc5c(NCCCc6ccccc6)ncnc5c4)CC3)c2cc1OC | 81%
